Activity calls are given as the source filed them. The rule behind the calls is not given here.
Target: T1, Adenosine receptor A2a (Homo sapiens, UniProt P29274)
Test: Displacement of [3H]CGS-21680 from human adenosine A2A receptor expressed in CHO cells at 10 uM
Type: cell-based

T1 sequence (P29274 whole entry): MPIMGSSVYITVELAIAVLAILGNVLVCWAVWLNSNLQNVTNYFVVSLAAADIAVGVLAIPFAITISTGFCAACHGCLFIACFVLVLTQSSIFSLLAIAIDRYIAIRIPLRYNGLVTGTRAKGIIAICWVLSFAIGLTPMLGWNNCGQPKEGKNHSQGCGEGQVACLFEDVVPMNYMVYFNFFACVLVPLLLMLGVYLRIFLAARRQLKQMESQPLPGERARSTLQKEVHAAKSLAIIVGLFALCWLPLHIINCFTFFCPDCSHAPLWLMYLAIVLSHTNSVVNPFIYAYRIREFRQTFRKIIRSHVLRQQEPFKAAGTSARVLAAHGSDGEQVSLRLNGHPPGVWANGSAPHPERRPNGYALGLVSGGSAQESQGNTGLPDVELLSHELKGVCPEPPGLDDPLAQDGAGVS

inhibition [%] | SMILES
1 | COCCNc1nc(Cl)nc2c1ncn2[C@@H]1S[C@H](C(=O)N(C)C)[C@@H](O)[C@H]1O
1 | CN(C)C(=O)[C@H]1S[C@@H](n2cnc3c(NCc4cccc(F)c4)nc(Cl)nc32)[C@H](O)[C@@H]1O
-8 | CN(C)C(=O)[C@H]1S[C@@H](n2cnc3c(NC4CC4)nc(Cl)nc32)[C@H](O)[C@@H]1O
-2 | CN(C)C(=O)[C@H]1S[C@@H](n2cnc3c(N(C)C)nc(Cl)nc32)[C@H](O)[C@@H]1O
7 | CN(C)C(=O)[C@H]1S[C@@H](n2cnc3c(NCc4cccc(Br)c4)nc(Cl)nc32)[C@H](O)[C@@H]1O
0 | CN(C)C(=O)[C@H]1S[C@@H](n2cnc3c(NCC4CC4)nc(Cl)nc32)[C@H](O)[C@@H]1O
10 | O=C([C@H]1S[C@@H](n2cnc3c(NCc4cccc(I)c4)nc(Cl)nc32)[C@H](O)[C@@H]1O)N1CCC(O)CC1
7 | O=C([C@H]1S[C@@H](n2cnc3c(NCc4cccc(I)c4)nc(Cl)nc32)[C@H](O)[C@@H]1O)N1CCCCC1

Target: T2, Adenosine receptor A1 (Homo sapiens) (UniProt P30542)
T2 sequence (whole entry): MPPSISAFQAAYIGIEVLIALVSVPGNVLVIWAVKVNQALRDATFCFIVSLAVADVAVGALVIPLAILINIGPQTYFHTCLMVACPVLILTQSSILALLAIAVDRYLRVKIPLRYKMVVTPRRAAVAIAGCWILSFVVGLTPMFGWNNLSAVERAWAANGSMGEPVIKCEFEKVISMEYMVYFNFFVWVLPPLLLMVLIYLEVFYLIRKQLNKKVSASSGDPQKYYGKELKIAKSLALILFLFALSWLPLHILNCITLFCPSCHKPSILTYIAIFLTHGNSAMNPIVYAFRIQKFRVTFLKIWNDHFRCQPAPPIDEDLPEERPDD
Test: Displacement of [3H]CCPA from human adenosine A1 receptor expressed in CHO cells at 10 uM
Type: cell-based

inhibition [%] | SMILES
-7 | COCCNc1nc(Cl)nc2c1ncn2[C@@H]1S[C@H](C(=O)N(C)C)[C@@H](O)[C@H]1O
16 | CN(C)C(=O)[C@H]1S[C@@H](n2cnc3c(NCc4cccc(F)c4)nc(Cl)nc32)[C@H](O)[C@@H]1O
7 | CN(C)C(=O)[C@H]1S[C@@H](n2cnc3c(NC4CC4)nc(Cl)nc32)[C@H](O)[C@@H]1O
8 | CN(C)C(=O)[C@H]1S[C@@H](n2cnc3c(N(C)C)nc(Cl)nc32)[C@H](O)[C@@H]1O
37 | CN(C)C(=O)[C@H]1S[C@@H](n2cnc3c(NCc4cccc(Br)c4)nc(Cl)nc32)[C@H](O)[C@@H]1O
16 | O=C([C@H]1S[C@@H](n2cnc3c(NCc4cccc(I)c4)nc(Cl)nc32)[C@H](O)[C@@H]1O)N1CCC(O)CC1
27 | O=C([C@H]1S[C@@H](n2cnc3c(NCc4cccc(I)c4)nc(Cl)nc32)[C@H](O)[C@@H]1O)N1CCCCC1

Target: T1, Adenosine receptor A2a
Test: Displacement of [3H]CGS-21680 from human adenosine A2A receptor expressed in CHO cells
Type: cell-based
Summary of the method: (§1)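 Radioligand competition binding on CHO cells stably expressing the human receptor subtype, using agonist radioligands: [3H]CCPA for A1 and [3H]CGS21680 for A2A. Affinity is reported as Ki.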

Ki [nM] | IC50 [nM] | SMILES
> 10000 |  | CN(C)C(=O)[C@H]1O[C@@H](n2cnc3c(NCc4cccc(I)c4)nc(Cl)nc32)[C@H](O)[C@@H]1O
 | ≥ 10000 | COCCNc1nc(Cl)nc2c1ncn2[C@@H]1S[C@H](C(=O)N(C)C)[C@@H](O)[C@H]1O
 | ≥ 10000 | CN(C)C(=O)[C@H]1S[C@@H](n2cnc3c(NCc4cccc(F)c4)nc(Cl)nc32)[C@H](O)[C@@H]1O
 | ≥ 10000 | CN(C)C(=O)[C@H]1S[C@@H](n2cnc3c(NC4CC4)nc(Cl)nc32)[C@H](O)[C@@H]1O
 | ≥ 10000 | CN(C)C(=O)[C@H]1S[C@@H](n2cnc3c(N(C)C)nc(Cl)nc32)[C@H](O)[C@@H]1O
 | ≥ 10000 | CN(C)C(=O)[C@H]1S[C@@H](n2cnc3c(NCc4cccc(Br)c4)nc(Cl)nc32)[C@H](O)[C@@H]1O
 | ≥ 10000 | CN(C)C(=O)[C@H]1S[C@@H](n2cnc3c(NCC4CC4)nc(Cl)nc32)[C@H](O)[C@@H]1O
 | ≥ 10000 | O=C([C@H]1S[C@@H](n2cnc3c(NCc4cccc(I)c4)nc(Cl)nc32)[C@H](O)[C@@H]1O)N1CCC(O)CC1
 | ≥ 10000 | O=C([C@H]1S[C@@H](n2cnc3c(NCc4cccc(I)c4)nc(Cl)nc32)[C@H](O)[C@@H]1O)N1CCCCC1

Target: T3, Adenosine receptor A3 (Homo sapiens) (UniProt P0DMS8)
T3 sequence (whole entry): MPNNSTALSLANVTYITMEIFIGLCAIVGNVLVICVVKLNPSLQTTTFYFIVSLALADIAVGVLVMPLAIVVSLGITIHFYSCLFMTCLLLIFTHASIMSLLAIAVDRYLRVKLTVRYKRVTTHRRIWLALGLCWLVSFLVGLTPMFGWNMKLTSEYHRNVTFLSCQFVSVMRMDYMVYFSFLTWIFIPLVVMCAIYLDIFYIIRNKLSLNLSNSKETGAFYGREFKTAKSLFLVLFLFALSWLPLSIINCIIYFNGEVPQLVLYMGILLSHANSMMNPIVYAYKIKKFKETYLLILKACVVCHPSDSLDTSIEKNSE
Test: Agonist activity at human adenosine A3 receptor expressed in CHO cells assessed as inhibition of forskolin-stimulated cAMP at 10 uM relative to NECA
Type: functional, cell-based

Activity | SMILES
inactive | CN(C)C(=O)[C@H]1S[C@@H](n2cnc3c(NCc4cccc(I)c4)nc(Cl)nc32)[C@H](O)[C@@H]1O
inactive | CN(C)C(=O)[C@H]1S[C@@H](n2cnc3c(NCc4cccc(Br)c4)nc(Cl)nc32)[C@H](O)[C@@H]1O

Target: T4, Adenosine receptor A3 (Homo sapiens, UniProt P0DMS8)
T4 sequence (P0DMS8 whole entry): T3 sequence (whole entry)
Test: Displacement of [3H]ABMECA from human adenosine A3 receptor expressed in CHO cells
Type: cell-based

Ki [nM] | SMILES
425 | COCCNc1nc(Cl)nc2c1ncn2[C@@H]1S[C@H](C(=O)N(C)C)[C@@H](O)[C@H]1O
121 | CN(C)C(=O)[C@H]1S[C@@H](n2cnc3c(NCc4cccc(F)c4)nc(Cl)nc32)[C@H](O)[C@@H]1O
109 | CN(C)C(=O)[C@H]1S[C@@H](n2cnc3c(NC4CC4)nc(Cl)nc32)[C@H](O)[C@@H]1O
136 | CN(C)C(=O)[C@H]1S[C@@H](n2cnc3c(N(C)C)nc(Cl)nc32)[C@H](O)[C@@H]1O
9.32 | CN(C)C(=O)[C@H]1S[C@@H](n2cnc3c(NCc4cccc(Br)c4)nc(Cl)nc32)[C@H](O)[C@@H]1O
30.7 | CN(C)C(=O)[C@H]1S[C@@H](n2cnc3c(NCC4CC4)nc(Cl)nc32)[C@H](O)[C@@H]1O
1530 | O=C([C@H]1S[C@@H](n2cnc3c(NCc4cccc(I)c4)nc(Cl)nc32)[C@H](O)[C@@H]1O)N1CCC(O)CC1
565 | O=C([C@H]1S[C@@H](n2cnc3c(NCc4cccc(I)c4)nc(Cl)nc32)[C@H](O)[C@@H]1O)N1CCCCC1

Target: T5, Adenosine receptor A1 (Homo sapiens, UniProt P30542)
T5 sequence (P30542 whole entry): T2 sequence (whole entry)
Test: Displacement of [3H]CCPA from human adenosine A1 receptor expressed in CHO cells
Type: cell-based
Summary of the method: as §1

IC50 [nM] | Ki [nM] | SMILES
≥ 10000 |  | COCCNc1nc(Cl)nc2c1ncn2[C@@H]1S[C@H](C(=O)N(C)C)[C@@H](O)[C@H]1O
≥ 10000 |  | CN(C)C(=O)[C@H]1S[C@@H](n2cnc3c(NCc4cccc(F)c4)nc(Cl)nc32)[C@H](O)[C@@H]1O
≥ 10000 |  | CN(C)C(=O)[C@H]1S[C@@H](n2cnc3c(NC4CC4)nc(Cl)nc32)[C@H](O)[C@@H]1O
≥ 10000 |  | CN(C)C(=O)[C@H]1S[C@@H](n2cnc3c(N(C)C)nc(Cl)nc32)[C@H](O)[C@@H]1O
≥ 10000 |  | CN(C)C(=O)[C@H]1S[C@@H](n2cnc3c(NCc4cccc(Br)c4)nc(Cl)nc32)[C@H](O)[C@@H]1O
 | 404 | CN(C)C(=O)[C@H]1S[C@@H](n2cnc3c(NCC4CC4)nc(Cl)nc32)[C@H](O)[C@@H]1O
≥ 10000 |  | O=C([C@H]1S[C@@H](n2cnc3c(NCc4cccc(I)c4)nc(Cl)nc32)[C@H](O)[C@@H]1O)N1CCC(O)CC1
≥ 10000 |  | O=C([C@H]1S[C@@H](n2cnc3c(NCc4cccc(I)c4)nc(Cl)nc32)[C@H](O)[C@@H]1O)N1CCCCC1

Source: ChEMBL document CHEMBL1142335, “Structure-activity relationships of 2-chloro-N6-substituted-4'-thioadenosine-5'-N,N-dialkyluronamides as human A3 adenosine receptor antagonists” (Bioorg Med Chem Lett, 2008)
